Source: ChEMBL document CHEMBL3120102, “Structure-based design, synthesis and biological evaluation of novel anthra[1,2-d]imidazole-6,11-dione homologues as potential antitumor agents” (2013)

What was measured:
Assay type in all cases: functional
[1] = test system: NCI/ADR-RES; test: (§1) Cytotoxicity against human NCI-ADR-RES cells assessed as growth inhibition after 48 hrs by SRB assay
Summary of the method: (§2)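 NCI 60-cell-line screen, five-dose stage: each cell line exposed for 48 h to five concentrations spanning five log steps; cellular protein measured by sulforhodamine B colorimetry. A time-zero cell control and plates without drug are used to derive GI50, TGI and LC50 from log-concentration dose-response curves.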

[2] = as §1; summary of the method: as §2
[3] = test system: NCI-H322M; test: Cytotoxicity against human NCI-H322M cells assessed as growth inhibition after 48 hrs by SRB assay; summary of the method: as §2
[4] = test system: RPMI-8226; test: Cytotoxicity against human RPMI8226 cells assessed as growth inhibition after 48 hrs by SRB assay; summary of the method: as §2
[5] = test system: OVCAR-3; test: Cytotoxicity against human OVCAR3 cells assessed as growth inhibition after 48 hrs by SRB assay; summary of the method: as §2
[6] = test system: DU-145; test: Cytotoxicity against human DU145 cells assessed as growth inhibition after 48 hrs by SRB assay
Summary of the method: (§3)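 NCI 60-cell-line five-dose screen at […]. Drug exposure was 48 h, followed by sulforhodamine B protein staining. GI50, TGI and LC50 were calculated against a time-zero control and untreated plates, with dose–response curves plotted from log10 concentration.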

[7] = test system: LOX IMVI; test: Cytotoxicity against human LOXIMVI cells assessed as growth inhibition after 48 hrs by SRB assay; summary of the method: as §3
[8] = test system: UACC-257; test: (§4) Cytotoxicity against human UACC257 cells assessed as growth inhibition after 48 hrs by SRB assay
Summary of the method: (§5)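 NCI 60-cell-line screen, two stages. Five-dose testing at […]. Cellular protein measured by sulforhodamine B colorimetry after 48 h drug exposure. A time-zero control and drug-free plates are used to derive GI50, TGI and LC50 from dose-response curves plotted as log10 concentration per cell line.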

[9] = as §4; details: UACC-257, 48 h; summary of the method: as §5
[10] = test system: SK-OV-3; test: Cytotoxicity against human SKOV3 cells assessed as growth inhibition after 48 hrs by SRB assay; summary of the method: as §2
[11] = test system: OVCAR-3; test: Cytotoxicity against human OVCAR3 cells assessed as cell growth at 10 uM after 48 hrs by SRB assay; details: OVCAR-3, 48 h, read-out: Activity
Summary of the method: (§6)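 First stage of the NCI 60 human tumour cell line screen: a single dose is tested against every line. Cell growth is read as cellular protein by sulforhodamine B colorimetry after 48 h of drug exposure, with reference to a time-zero control and to untreated plates.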

[12] = test system: NCI-H460; test: Cytotoxicity against human NCI-H460 cells assessed as growth inhibition after 48 hrs by SRB assay; summary of the method: as §2
[13] = test system: CCRF-CEM; test: Cytotoxicity against human CCRF-CEM cells assessed as growth inhibition after 48 hrs by SRB assay; summary of the method: as §3
[14] = test system: EKVX; test: (§7) Cytotoxicity against human EKVX cells assessed as growth inhibition after 48 hrs by SRB assay; summary of the method: as §3
[15] = as §7; summary of the method: as §3
[16] = test system: HT-29; test: Cytotoxicity against human HT-29 cells assessed as cell growth at 10 uM after 48 hrs by SRB assay; details: HT-29, 48 h, read-out: Activity
[17] = test system: SF-539; test: Cytotoxicity against human SF539 cells assessed as growth inhibition after 48 hrs by SRB assay; summary of the method: as §2
[18] = test system: Malme-3M; test: Cytotoxicity against human MALME-3M cells assessed as growth inhibition after 48 hrs by SRB assay; summary of the method: as §3
[19] = test system: OVCAR-5; test: (§8) Cytotoxicity against human OVCAR5 cells assessed as growth inhibition after 48 hrs by SRB assay; summary of the method: as §2
[20] = as §8; details: OVCAR-5, 48 h; summary of the method: as §2
[21] = test system: HT-29; test: Cytotoxicity against human HT-29 cells assessed as growth inhibition after 48 hrs by SRB assay; summary of the method: as §3
[22] = test system: SW-620; test: Cytotoxicity against human SW620 cells assessed as growth inhibition after 48 hrs by SRB assay; summary of the method: as §5
[23] = test system: NCI-H522; test: Cytotoxicity against human NCI-H522 cells assessed as growth inhibition after 48 hrs by SRB assay; summary of the method: as §2
[24] = test system: UACC-62; test: Cytotoxicity against human UACC62 cells assessed as growth inhibition after 48 hrs by SRB assay; summary of the method: as §5
[25] = test system: U-251; test: Cytotoxicity against human U251 cells assessed as growth inhibition after 48 hrs by SRB assay; summary of the method: as §5
[26] = test system: OVCAR-8; test: Cytotoxicity against human OVCAR8 cells assessed as growth inhibition after 48 hrs by SRB assay; summary of the method: as §2
[27] = test system: NCI-H226; test: Cytotoxicity against human NCI-H226 cells assessed as growth inhibition after 48 hrs by SRB assay; summary of the method: as §2
[28] = test system: MDA-MB-468; test: Cytotoxicity against human MDA-MB-468 cells assessed as cell growth at 10 uM after 48 hrs by SRB assay; details: MDA-MB-468, 48 h, read-out: Activity; summary of the method: as §6
[29] = test system: SF-268; test: Cytotoxicity against human SF268 cells assessed as growth inhibition after 48 hrs by SRB assay; summary of the method: as §2
[30] = test system: COLO 205; test: Cytotoxicity against human COLO205 cells assessed as growth inhibition after 48 hrs by SRB assay; summary of the method: as §3

With `CCSc1nc2ccc3c(c2[nH]1)C(=O)c1ccccc1C3=O` the “growth inhibition (GI)” value [1] was “Dose-dependent effect”, the GI50 [2] was 8.04 µM and the LC50 (concentration causing 50% net cell kill) [2] was greater than 100 µM. For the same molecule, the TGI [2] was greater than 100 µM, the GI50 [3] was 3.24 µM and the LC50 (concentration killing 50% of cells relative to time zero) [3] was greater than 100 µM. For the same molecule, the TGI [3] was greater than 100 µM, the “growth inhibition (GI)” value [3] was “Dose-dependent effect” and the “growth inhibition (GI)” value [4] was “Dose-dependent effect”. For the same molecule, the GI50 ([4]; RPMI-8226, 48 h) was 2.83 µM, the LC50 (concentration causing 50% net cell kill) ([4]; RPMI-8226, 48 h) was greater than 100 µM and the TGI ([4]; RPMI-8226, 48 h) was greater than 100 µM. The “growth inhibition (GI)” value [5] was “Dose-dependent effect”, the GI50 ([5]; OVCAR-3, 48 h) was 10.2 µM and the LC50 (50% lethal concentration) ([5]; OVCAR-3, 48 h) was greater than 100 µM. For the same molecule, the TGI ([5]; OVCAR-3, 48 h) was greater than 100 µM, the “growth inhibition (GI)” value [6] was “Dose-dependent effect” and the GI50 ([6]; DU-145, 48 h) was 7.02 µM. The TGI ([6]; DU-145, 48 h) was greater than 100 µM, the CC50 ([6]; DU-145, 48 h, read-out: LC50 (the source's name)) was greater than 100 µM and the GI50 [7] was 6 µM. For the same molecule, the LC50 [7] was greater than 100 µM, the TGI [7] was greater than 100 µM and the “growth inhibition (GI)” value [7] was “Dose-dependent effect”. The “growth inhibition (GI)” value [8] was “Dose-dependent effect”, the GI50 [9] was greater than 100 µM and the LC50 [9] was greater than 100 µM. For the same molecule, the TGI [9] was greater than 100 µM, the “growth inhibition (GI)” value [10] was “Dose-dependent effect” and the GI50 ([10]; SK-OV-3, 48 h) was 3.8 µM. It also gave an LC50 (concentration killing 50% of cells present at time zero) ([10]; SK-OV-3, 48 h) greater than 100 µM, a TGI ([10]; SK-OV-3, 48 h) greater than 100 µM and a growth at 10 µM [11] of 69.3%. For the same molecule, the “growth inhibition (GI)” value [12] was “Dose-dependent effect”, the GI50 ([12]; NCI-H460, 48 h) was 5.49 µM and the LC50 ([12]; NCI-H460, 48 h) was greater than 100 µM. The TGI ([12]; NCI-H460, 48 h) was greater than 100 µM, the GI50 [13] was 3.66 µM and the LC50 [13] was greater than 100 µM. The TGI [13] was greater than 100 µM, the “growth inhibition (GI)” value [13] was “Dose-dependent effect” and the “growth inhibition (GI)” value [14] was “Dose-dependent effect”. It also gave a GI50 [15] of 2.13 µM, an LC50 [15] greater than 100 µM and a TGI [15] of 29 µM. The growth at 10 µM [16] was 75.2%, the “growth inhibition (GI)” value [17] was “Dose-dependent effect” and the GI50 ([17]; SF-539, 48 h) was 22.9 µM. The TGI ([17]; SF-539, 48 h) was greater than 100 µM, the CC50 ([17]; SF-539, 48 h, read-out: LC50 (the source's name)) was greater than 100 µM and the GI50 [18] was 3.58 µM. For the same molecule, the TGI [18] was 94 µM, the “growth inhibition (GI)” value [18] was “Dose-dependent effect” and the CC50 ([18]; read-out: LC50 (the source's name)) was greater than 100 µM. The “growth inhibition (GI)” value [19] was “Dose-dependent effect”, the GI50 [20] was 6.25 µM and the LC50 [20] was greater than 100 µM. For the same molecule, the TGI [20] was greater than 100 µM, the “growth inhibition (GI)” value [21] was “Dose-dependent effect” and the GI50 ([21]; HT-29, 48 h) was 23.1 µM. For the same molecule, the TGI ([21]; HT-29, 48 h) was greater than 100 µM, the CC50 ([21]; HT-29, 48 h, read-out: LC50 (the source's name)) was greater than 100 µM and the “growth inhibition (GI)” value [22] was “Dose-dependent effect”. It also gave a GI50 ([22]; SW-620, 48 h) greater than 100 µM, an LC50 ([22]; SW-620, 48 h) greater than 100 µM and a TGI ([22]; SW-620, 48 h) greater than 100 µM. The “growth inhibition (GI)” value [23] was “Dose-dependent effect”, the GI50 ([23]; NCI-H522, 48 h) was 4.07 µM and the TGI ([23]; NCI-H522, 48 h) was greater than 100 µM. The CC50 ([23]; NCI-H522, 48 h, read-out: LC50 (the source's name)) was greater than 100 µM, the “growth inhibition (GI)” value [24] was “Dose-dependent effect” and the GI50 ([24]; UACC-62, 48 h) was 7.73 µM. For the same molecule, the LC50 ([24]; UACC-62, 48 h) was greater than 100 µM, the TGI ([24]; UACC-62, 48 h) was greater than 100 µM and the “growth inhibition (GI)” value [25] was “Dose-dependent effect”. It also gave a GI50 ([25]; U-251, 48 h) of 19.5 µM, a TGI ([25]; U-251, 48 h) greater than 100 µM and a CC50 ([25]; U-251, 48 h, read-out: LC50 (the source's name)) greater than 100 µM. For the same molecule, the “growth inhibition (GI)” value [26] was “Dose-dependent effect”, the GI50 ([26]; OVCAR-8, 48 h) was 15.1 µM and the LC50 ([26]; OVCAR-8, 48 h) was greater than 100 µM. For the same molecule, the TGI ([26]; OVCAR-8, 48 h) was greater than 100 µM, the “growth inhibition (GI)” value [27] was “Dose-dependent effect” and the GI50 ([27]; NCI-H226, 48 h) was 14.2 µM. The LC50 ([27]; NCI-H226, 48 h) was greater than 100 µM, the TGI ([27]; NCI-H226, 48 h) was greater than 100 µM and the growth at 10 µM [28] was 35.4%. For the same molecule, the “growth inhibition (GI)” value [29] was “Dose-dependent effect”, the GI50 ([29]; SF-268, 48 h) was 18.1 µM and the LC50 (concentration killing 50% of cells relative to time zero) ([29]; SF-268, 48 h) was greater than 100 µM. For the same molecule, the TGI ([29]; SF-268, 48 h) was greater than 100 µM, the “growth inhibition (GI)” value [30] was “Dose-dependent effect” and the GI50 ([30]; COLO 205, 48 h) was 17.4 µM. The LC50 ([30]; COLO 205, 48 h) was greater than 100 µM and the TGI ([30]; COLO 205, 48 h) was greater than 100 µM.
